# Laboratory results from PubChem BioAssay AID1665 (Sanford-Burnham Center for Chemical Genomics, 2009).
# Hit rate of the full screen: of about 190,000 compounds, about 590 (0.31%) were called active.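 The calls were made as follows: active = nuclear translocation activity above 50% at 5 µM, with a well cell count of 50 or more; inconclusive = wells under 50 cells across six images, flagged as toxic; inactive = the rest.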 Shown is part of a subset that was picked to be rich in actives.
# Assay: modulators of beta-catenin nuclear translocation, primary screen, imaging, HeLa cells, immunofluorescence, high-content (AID 1665);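 as to nuclear translocation activity: per-cell ratio of nuclear to cytoplasmic median beta-catenin stain intensity; plate controls were DMSO negative control for no effect and GSK-3 inhibitor IX positive control for full effect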
# Conditions: at 5 µM; cell count: measured here: cell count, cytotoxicity flag; nuclear translocation activity: stronger effect = higher value
# In short: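 Signal – beta-catenin immunofluorescence imaging with DAPI · Test system – human HeLa cell line · Dosing – 5 µM primary single dose, 0.1% DMSO, 0.02–20 µM confirmation series · Measure – % activation, nuclear-to-cytoplasmic median beta-catenin signal ratio per cell · Incubation – 24 h compound exposure at 37°C, 5% CO2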
Structure (SMILES),cell count,nuclear translocation activity
COc1ccc(-c2nn(C)c(=O)c3ccccc23)cc1CNC(=O)C1CCCCC1,1350 cells,0.1% (inactive)
CCOc1cccc(-c2nnc3sc(COc4ccc(OC)cc4)nn23)c1,1020 cells,-0.9% (inactive)
COc1ccc(Nc2cc(C)nc(-n3nc(C)cc3C)n2)cc1,451 cells,249% (active)
Cc1c(C(=O)N(Cc2ccccc2)Cc2cccnc2)cnn1-c1ccc(F)cc1,1030 cells,0.4% (inactive)
Cc1cc(C)nc(SCc2cn3c(C)cc(C)nc3n2)n1,1340 cells,-0.4% (inactive)
CN(NC(=O)c1ccccc1)c1nc2ccccc2nc1C(F)(F)F,965 cells,6.3% (inactive)
COc1ccc(-n2nnnc2-c2nc3ccccc3s2)cc1,953 cells,0.1% (inactive)
O=C(NCCN1CCN(Cc2ccccc2)CC1)c1cc2c(=O)[nH]c3ccccc3c2s1,1180 cells,-3.9% (inactive)
Cc1cc(=O)oc2cc(OCC3CC(c4ccccc4Cl)=NO3)ccc12 (stereo unspecified),228 cells,168% (active)
Cc1ccc2c(C)c(C(=O)N3CCC(N4CCC(C(=O)NC5CC5)CC4)CC3)oc2c1,1360 cells,1.4% (inactive)
Nc1nnnn1/N=C/c1cc([N+](=O)[O-])ccc1O,1250 cells,2.2% (inactive)
O=C(Nc1cccnc1Oc1ncnc2cc(Cl)ccc12)c1ccc(F)cc1,1330 cells,-0.5% (inactive)
COc1cc(/C=C(\C#N)c2nc3c(s2)CC(C)CC3)ccc1O (stereo unspecified),1440 cells,2.5% (inactive)
Cc1cnc(NC(=O)CSc2nnc(-c3ccc(Cl)cc3Cl)n2N)s1,1100 cells,-0.9% (inactive)
COc1cc(/C=N\Nc2nc(-c3cccs3)c(NC(C)=O)s2)ccc1O,1300 cells,0.1% (inactive)
CCCc1nnc(NC(=O)c2cc(OC)cc(OC)c2)s1,878 cells,-2.3% (inactive)
CC12C(=O)N(c3ccccc3)C(=O)C1C(c1ccccc1)N1CCCN12 (stereo unspecified),1080 cells,-5.7% (inactive)
Cc1cc(N/N=C\c2ccc(Br)cc2)nc(-n2nc(C)cc2C)n1,1430 cells,-1.3% (inactive)
COC(=O)c1ccccc1N=Nc1c(C)[nH][nH]c1=O,1310 cells,-1.6% (inactive)
Cc1cc(=O)[nH]c(S)c1C#N,1290 cells,-0.9% (inactive)
Cc1cc(C)n(-c2nc(C(F)(F)F)nc3ccccc23)n1,998 cells,0% (inactive)
CC(=O)NNC(=O)c1csc(Cc2c(Cl)sc3ccc(Cl)cc23)n1,1250 cells,-0.8% (inactive)

Structure (SMILES),cell count,nuclear translocation activity
Cc1nc(-c2nnc(SCC(=O)Nc3cc(C(F)(F)F)cc(C(F)(F)F)c3)n2C)cs1,1370 cells,-0.7% (inactive)
Cc1ccc(/C=N/NC(=O)COc2ccccc2-c2ccccc2)cc1,162 cells,107% (active)
CCCNc1c(N)c(=O)c1=O,1380 cells,-0.4% (inactive)
COC(=O)c1cn(C(=O)c2ccc(Cl)cc2)c2ccccc12,1100 cells,-1.4% (inactive)
Cc1cc(F)ccc1NC(=O)C(C)n1c2ccccc2c2nc(=O)cc(C)n21 (stereo unspecified),1290 cells,-0.2% (inactive)
Cc1ccc(F)cc1NC(=O)N1CCCN(c2ccc(C(F)(F)F)cn2)CC1,1280 cells,-1% (inactive)
COc1ccccc1/C=N\Nc1cc(C)nc(-n2nc(C)cc2C)n1,900 cells,0.7% (inactive)
CN(C)C(=O)c1coc2nc3ccccc3nc12,1300 cells,-0.3% (inactive)
O=C(NCc1ccco1)C1CCCN1S(=O)(=O)c1ccccc1C(F)(F)F (stereo unspecified),1300 cells,-0.6% (inactive)
Cc1cc(CO)nn1-c1ccc([N+](=O)[O-])cc1,1190 cells,-2.5% (inactive)
COc1ccc(C(CC(=O)N2CCN(c3ccccc3)CC2)c2c(O)cc(OC)cc2OC)cc1 (stereo unspecified),1050 cells,0.9% (inactive)
Cc1cc(Nc2ccc(Cl)cc2)nc(N2CCOCC2)n1,1280 cells,-0.7% (inactive)
Cc1cc(C)cc(OCC(=O)O/N=C(\N)Cc2ccc([N+](=O)[O-])cc2)c1,1030 cells,-2.4% (inactive)
Cc1ccc(/C=N/NC(=S)NC2CCCCC2)o1,1310 cells,-0.8% (inactive)
CC(C)n1c(=S)[nH]c2cc(C(F)(F)F)ccc21,1090 cells,-0.8% (inactive)
CCCC(=O)Nc1nc2ccc(NC(=O)c3c(F)c(F)c(OC)c(F)c3F)cc2s1,260 cells,57.6% (active)
COc1ccc(C2=NOC(C(=O)NCc3ccco3)C2)cc1OC (stereo unspecified),701 cells,166% (active)
CCS(=O)(=O)c1cc([N+](=O)[O-])c(Sc2ccccc2N)s1,1180 cells,-2.4% (inactive)
Brc1ccc(-c2nn[nH]n2)cc1,1320 cells,0.9% (inactive)
CSC1=NCCN1C(=O)Cc1cccc2ccccc12,1340 cells,0.5% (inactive)
COc1ccc(NC(=O)c2cn(-c3ccccc3)nc2SC)cc1,1240 cells,0.1% (inactive)
O=C(Cn1cnc2cc([N+](=O)[O-])ccc2c1=O)NC(=O)NCc1ccccc1,1320 cells,-2.1% (inactive)

Structure (SMILES),cell count,nuclear translocation activity
CCOc1ccccc1N1CN(Cc2ccccc2)CNC1=S,1340 cells,-1.3% (inactive)
CCOc1cc(/C=C(\C#N)c2nc(-c3cccs3)c(NC(C)=O)s2)ccc1O,77 cells,68.9% (active)
CN(C)/C=C(/C(=O)c1ccc(Cl)c(Cl)c1)c1nnnn1-c1ccccc1,1260 cells,0% (inactive)
CC(C)c1c(O)nc(SCCOc2ccc(Cl)cc2)[nH]c1=O,1310 cells,0.9% (inactive)
O=C(O)/C=C/c1ccc2c(c1)OCCO2,1430 cells,-1.2% (inactive)
Cc1ccc(N2NC(=O)/C(=C/C=C/c3ccco3)C2=O)cc1C,1100 cells,1.3% (inactive)
Cc1ccc(-c2nc3ccccc3[nH]c2=O)cc1,1310 cells,2.5% (inactive)
CCCCCCCCCCCCN1C(=O)CSC1c1cccnc1 (stereo unspecified),1170 cells,-0.9% (inactive)
COC(OC)c1ccnc(SCc2ccccc2Cl)n1,1270 cells,-2.6% (inactive)
COc1c(N2CCN(C(=S)Nc3ccccc3F)C(C)C2)c(F)cc2c(=O)c(C(=O)O)cn(C3CC3)c12 (stereo unspecified),1380 cells,0.4% (inactive)
COc1ccc(Nc2nc(Cl)nc(NCc3ccco3)n2)cc1,1380 cells,3% (inactive)
COc1ccc(Nc2oc(-c3ccccc3Cl)nc2C#N)cc1,210 cells,156% (active)
Cc1onc(NC(=O)c2ccc([N+](=O)[O-])o2)c1Br,1260 cells,5.1% (inactive)
COc1ccc(CCN2C(=O)N(c3ccc(OC)cc3)C(=O)C2CC(=O)Nc2ccc(OC)cc2)cc1 (stereo unspecified),1360 cells,-0.8% (inactive)
COc1cc(NC(=O)c2ccc(CNc3c(N4CCCC4)c(=O)c3=O)cc2)cc(OC)c1OC,1340 cells,-0.2% (inactive)
Nc1ccc2nn(-c3ccc(Cl)cc3)nc2c1,1360 cells,1% (inactive)
O=C(COc1ccccc1)N1CCN=C1SCc1cccc(F)c1,1330 cells,0.4% (inactive)
Cc1cccc(N=C2NC(=O)/C(=C/c3cn(C)c4ccccc34)S2)c1,1040 cells,0.7% (inactive)
O=C(NNC(=O)c1cc2c(s1)CCCC2)c1ccccc1,547 cells,-1.8% (inactive)
CCCC(=O)Nc1nc2ccc(NC(=O)c3cccnc3)cc2s1,895 cells,-0.7% (inactive)
CC(CNS(=O)(=O)c1ccc(Br)cc1)CN(C)C (stereo unspecified),1320 cells,0.2% (inactive)
COC(=O)c1c(C)oc(C)c1S(=O)(=O)Nc1ccc(C(C)C)cc1,1320 cells,-1.4% (inactive)

Structure (SMILES),cell count,nuclear translocation activity
COc1ccc(C(C(=O)NC(C)(C)C)N(C(=O)Cn2nnc3ccccc32)c2ccc(C(C)=O)cc2)cc1O (stereo unspecified),1370 cells,-1% (inactive)
O=[N+]([O-])c1ccc(N=Cc2c(O)ccc3ccccc23)cc1,1330 cells,0.8% (inactive)
Cc1cc(=O)[nH]c(N/N=C/c2ccc3c(c2)OCCO3)n1,1320 cells,-0.5% (inactive)
COCCCn1c(-c2cccs2)nc2nc3ccccc3nc21,1370 cells,-0.5% (inactive)
CCc1nc2sc(C(=O)O)c(N)c2c2c1CCCC2,1230 cells,2.4% (inactive)
C=CCNC(=S)N1CCc2[nH]c3ccccc3c2C1,1340 cells,0.9% (inactive)
O=C(NCC1CCCO1)c1cc(-c2ccccc2)nc2ccccc12 (stereo unspecified),1120 cells,-2% (inactive)
COc1ccc(NC(=O)C2CCC(CNc3c(N4CCCCC4)c(=O)c3=O)CC2)c(OC)c1 (stereo unspecified),1350 cells,-0.3% (inactive)
Cc1cccc(N(C)C(=O)c2cc3c(=O)[nH]c4ccc(C)cc4c3s2)c1,369 cells,61.3% (active)
CCOC(=O)c1ccc(-c2ccc(C(=O)Nc3cccnc3)o2)cc1,659 cells,56.9% (active)
CCN1CCN(c2nc(Nc3cccc(F)c3)nc(N)c2[N+](=O)[O-])CC1,1210 cells,-1.4% (inactive)
CCNC(=O)CCc1nc(-c2ccc(C)cc2)no1,1360 cells,-0.5% (inactive)
CC(C)Sc1nnc([C@H](Cc2ccccc2)NC(=O)OC(C)(C)C)o1,1410 cells,0.4% (inactive)
Cc1ccc(C2CC(=O)NC(SCC(=O)OCc3ccccc3)=C2C#N)o1 (stereo unspecified),922 cells,47.9% (inactive)
COc1cc2nc(Cl)nc(NCCO)c2cc1OC,1310 cells,0.1% (inactive)
COC(=O)c1cc(NC(=O)c2ccco2)ccc1N1CCOCC1,1200 cells,-0.7% (inactive)
COc1ccc(Cl)cc1C(=O)NNC(=O)c1nc2nc(C)cc(C)n2n1,1330 cells,1.2% (inactive)
O=[N+]([O-])c1ccc2nc(-c3ccccn3)[nH]c2c1,1380 cells,-0.1% (inactive)
Cc1nn(CC(=O)N/N=C/c2ccc(F)cc2)c(C)c1[N+](=O)[O-],1290 cells,0.3% (inactive)
CCOC(=O)N/N=C1\CC(C)S(=O)(=O)c2ccc(Cl)cc21 (stereo unspecified),1360 cells,0.2% (inactive)
CCOC(=O)c1c(NC(=O)NC(C)(C)C)sc2c1CCN(C)C2,1280 cells,0.5% (inactive)
CCCC(=O)n1nc(-c2ccccc2)nc1N,1050 cells,0% (inactive)
